From ChEMBL document CHEMBL1152445, “Modulation of multidrug resistance protein 1 (MRP1/ABCC1)-mediated multidrug resistance by bivalent apigenin homodimers and their derivatives” (J Med Chem, 2009)
Blank lines part the entries; values can stand above or below the compound they belong to. The source made the active and inactive calls. The calls are words filed in the database; no cut-off is given here.

Tests used:
[1] = Cytotoxicity against human 2008/MRP1 cells after 5 days by MTS assay; format: cell-based; settings: 2008/MRP1, 120 h
[2] = Cytotoxicity against human 2008/MRP1 cells at 0.5 uM by MTS assay; format: cell-based; settings: 2008/mrp1, 0.5 µM
[3] = Cytotoxicity against human 2008/P cells at 0.5 uM after 5 days by MTS assay; format: cell-based; settings: 120 h
[4] = Cytotoxicity against human 2008/P cells after 5 days by MTS assay; format: cell-based; settings: 120 h
[5] = biological target: T1, Multidrug resistance-associated protein 1 (Homo sapiens, UniProt P33527); experiment: Reversal of MRP1-mediated doxorubicin resistance in human 2008/MRP1 cells assessed as ratio of doxorubicin IC50 to doxorubicin IC50 in presence of compound at 0.5 uM; format: cell-based; settings: 2008/mrp1, 0.5 µM
Homo sapiens = species on record: Homo sapiens; experiment: Increase in doxorubicin accumulation in doxorubicin-co-incubated human 2008/P cells at 3 uM after 120 mins by spectrofluorimetry; format: functional
In short: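 5 × 10^5 cells of the parental ovarian line incubated 120 min at 37 °C with 20 μM doxorubicin plus 3 μM modulator, 0.3% DMSO as vehicle control. Cells washed twice with cold PBS pH 7.4 and lysed in 0.75 M HCl/0.2% Triton X-100 in isopropanol, then 20 min at 37 °C. Supernatant fluorescence read at ex 460/em 610 nm. Duplicate, three repeats, mean ± SEM.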

[6] = biological target: T1, Multidrug resistance-associated protein 1; experiment: Reversal of MRP1-mediated doxorubicin resistance in doxorubicin co-incubated human 2008/MRP1 cells assessed as increase in doxorubicin accumulation at 3 uM after 120 mins by spectrofluorimetry relative to control; format: cell-based; settings: 2008/mrp1, 2 h
[7] = biological target: T1, Multidrug resistance-associated protein 1; experiment: Reversal of MRP1-mediated doxorubicin resistance in doxorubicin co-incubated human 2008/MRP1 cells assessed as effect on doxorubicin accumulation at […] after 120 mins by spectrofluorimetry; format: cell-based; settings: 2008/mrp1, 2 h
Mus musculus = experiment: Potentiation of vincristine-efficacy in nude mouse model assessed as regression of tumor volume at 8 mg/kg in presence of 0.5 mg/kg vincristine; format: functional
[8] = biological target: ATP-binding cassette sub-family C member 2 (Homo sapiens, UniProt Q92887); experiment: Inhibition of MRP2
[9] = Anticancer activity against human 2008/P cells after 5 days by MTS assay; format: functional, cell-based; settings: 120 h
[10] = Anticancer activity against human 2008/MRP1 cells after 5 days by MTS assay; format: functional, cell-based; settings: 2008/MRP1, 120 h
[11] = Selectivity ratio of IC50 for human 2008/MRP1 cells to IC50 for human 2008/P cells; format: functional
In short: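 Ratio of doxorubicin or etoposide IC50 in the MRP1 transfectant to IC50 in the parental line. Both IC50 values come from the 5-day MTS proliferation assay without modulator.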

T1 sequence (P33527 whole entry): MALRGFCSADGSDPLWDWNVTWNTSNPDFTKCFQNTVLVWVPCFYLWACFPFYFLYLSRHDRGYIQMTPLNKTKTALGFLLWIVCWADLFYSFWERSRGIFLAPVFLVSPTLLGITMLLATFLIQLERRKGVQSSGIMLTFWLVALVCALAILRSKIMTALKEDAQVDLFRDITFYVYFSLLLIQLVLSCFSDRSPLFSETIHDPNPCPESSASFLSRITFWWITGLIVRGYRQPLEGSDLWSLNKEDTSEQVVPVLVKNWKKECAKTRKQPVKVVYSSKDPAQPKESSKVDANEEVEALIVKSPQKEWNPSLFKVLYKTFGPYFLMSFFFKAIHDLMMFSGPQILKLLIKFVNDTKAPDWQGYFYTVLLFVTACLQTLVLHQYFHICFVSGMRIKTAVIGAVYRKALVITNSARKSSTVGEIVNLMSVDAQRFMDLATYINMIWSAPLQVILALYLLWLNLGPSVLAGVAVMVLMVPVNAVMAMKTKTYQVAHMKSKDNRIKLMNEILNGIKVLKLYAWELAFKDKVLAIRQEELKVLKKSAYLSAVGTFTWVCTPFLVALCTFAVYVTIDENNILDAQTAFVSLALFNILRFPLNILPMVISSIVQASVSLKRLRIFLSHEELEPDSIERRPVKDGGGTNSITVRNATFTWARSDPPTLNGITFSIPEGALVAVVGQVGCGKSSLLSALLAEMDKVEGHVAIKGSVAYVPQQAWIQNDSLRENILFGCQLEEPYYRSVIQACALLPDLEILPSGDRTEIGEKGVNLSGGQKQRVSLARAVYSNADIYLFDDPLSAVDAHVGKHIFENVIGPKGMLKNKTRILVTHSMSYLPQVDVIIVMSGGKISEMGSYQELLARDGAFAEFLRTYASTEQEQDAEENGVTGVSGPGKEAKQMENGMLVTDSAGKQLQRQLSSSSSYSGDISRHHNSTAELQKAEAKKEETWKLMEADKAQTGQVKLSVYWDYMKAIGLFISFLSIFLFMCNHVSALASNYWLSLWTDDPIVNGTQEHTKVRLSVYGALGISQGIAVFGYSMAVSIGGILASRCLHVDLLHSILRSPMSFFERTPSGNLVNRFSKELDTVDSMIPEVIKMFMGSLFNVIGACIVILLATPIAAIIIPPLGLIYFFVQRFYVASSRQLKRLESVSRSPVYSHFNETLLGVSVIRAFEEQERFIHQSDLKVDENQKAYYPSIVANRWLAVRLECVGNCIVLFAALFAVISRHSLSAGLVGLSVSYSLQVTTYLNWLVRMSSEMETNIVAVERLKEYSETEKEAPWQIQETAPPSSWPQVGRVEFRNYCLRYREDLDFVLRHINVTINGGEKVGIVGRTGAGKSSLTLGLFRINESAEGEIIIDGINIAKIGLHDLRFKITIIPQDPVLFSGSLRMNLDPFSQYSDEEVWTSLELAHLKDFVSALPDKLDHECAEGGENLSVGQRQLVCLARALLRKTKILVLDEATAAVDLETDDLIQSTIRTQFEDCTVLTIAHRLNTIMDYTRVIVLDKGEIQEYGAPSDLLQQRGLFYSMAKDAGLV
Sequence of ATP-binding cassette sub-family C member 2 (Q92887 whole entry): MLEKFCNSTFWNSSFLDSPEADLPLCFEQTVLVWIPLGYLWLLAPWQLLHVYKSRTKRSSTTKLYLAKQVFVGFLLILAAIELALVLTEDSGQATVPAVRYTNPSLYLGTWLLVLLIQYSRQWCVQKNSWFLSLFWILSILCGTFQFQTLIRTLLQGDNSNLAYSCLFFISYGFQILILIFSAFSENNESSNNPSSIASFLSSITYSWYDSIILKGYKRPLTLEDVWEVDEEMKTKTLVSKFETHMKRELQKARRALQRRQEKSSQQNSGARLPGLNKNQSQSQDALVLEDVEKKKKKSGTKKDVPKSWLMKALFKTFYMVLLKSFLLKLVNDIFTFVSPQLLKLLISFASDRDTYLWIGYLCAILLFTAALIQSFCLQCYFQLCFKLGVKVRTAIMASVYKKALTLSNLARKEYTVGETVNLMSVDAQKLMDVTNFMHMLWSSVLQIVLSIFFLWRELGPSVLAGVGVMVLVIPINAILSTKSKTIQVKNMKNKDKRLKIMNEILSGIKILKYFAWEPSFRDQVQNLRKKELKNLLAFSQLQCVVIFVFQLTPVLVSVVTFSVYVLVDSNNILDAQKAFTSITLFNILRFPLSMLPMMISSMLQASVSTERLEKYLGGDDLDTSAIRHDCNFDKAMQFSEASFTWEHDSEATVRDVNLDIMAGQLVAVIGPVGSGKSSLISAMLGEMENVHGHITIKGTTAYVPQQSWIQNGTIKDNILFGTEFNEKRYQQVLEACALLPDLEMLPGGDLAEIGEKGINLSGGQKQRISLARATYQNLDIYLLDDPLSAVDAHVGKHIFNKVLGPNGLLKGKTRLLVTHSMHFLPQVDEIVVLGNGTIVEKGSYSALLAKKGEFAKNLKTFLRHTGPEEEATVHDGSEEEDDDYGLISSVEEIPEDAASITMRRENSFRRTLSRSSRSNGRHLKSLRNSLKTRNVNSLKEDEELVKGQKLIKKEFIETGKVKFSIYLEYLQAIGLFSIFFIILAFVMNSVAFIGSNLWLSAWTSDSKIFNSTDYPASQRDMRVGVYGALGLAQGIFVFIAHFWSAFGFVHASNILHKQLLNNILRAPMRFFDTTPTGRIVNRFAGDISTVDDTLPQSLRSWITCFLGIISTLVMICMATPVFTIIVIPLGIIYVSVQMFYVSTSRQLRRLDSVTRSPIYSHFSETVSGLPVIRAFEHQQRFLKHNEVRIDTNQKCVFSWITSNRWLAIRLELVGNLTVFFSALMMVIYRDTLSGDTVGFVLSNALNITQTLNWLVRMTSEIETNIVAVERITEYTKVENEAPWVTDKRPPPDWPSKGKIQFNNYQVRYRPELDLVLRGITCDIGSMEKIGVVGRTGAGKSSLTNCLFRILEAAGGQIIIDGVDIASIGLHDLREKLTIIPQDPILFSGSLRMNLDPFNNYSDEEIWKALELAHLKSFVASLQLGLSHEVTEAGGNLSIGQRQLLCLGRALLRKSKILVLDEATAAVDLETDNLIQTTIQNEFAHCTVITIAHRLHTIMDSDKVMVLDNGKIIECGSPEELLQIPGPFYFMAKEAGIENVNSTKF

SMILES: Cc1ccc2c(=O)cc(-c3ccc(OCCOCCOCCOCCOCCOc4ccc(-c5cc(=O)c6ccc(C)cc6o5)cc4)cc3)oc2c1
IC50 [1]: 53.3 µM | Activity [2]: Non-toxic | Activity [3]: Non-toxic | IC50 [4]: 60.6 µM

SMILES: Cc1c(-c2ccc(OCCOCCOCCOCCOCCOCCOc3ccc(-c4oc5ccccc5c(=O)c4C)cc3)cc2)oc2ccccc2c1=O
Activity [2]: Non-toxic | Activity [3]: Non-toxic

SMILES: O=c1cc(-c2ccc(OCCOCCOCCOCCOCCOCCOCCOCCOCCOc3ccc(-c4cc(=O)c5ccccc5o4)cc3)cc2)oc2ccccc12
Activity [2]: Non-toxic | Activity [3]: Non-toxic

SMILES: Cc1ccc2c(=O)cc(-c3ccc(OCCOCCOCCOCCOc4ccc(-c5cc(=O)c6ccc(C)cc6o5)cc4)cc3)oc2c1
IC50 [1]: > 100 µM | Activity [2]: Non-toxic | Activity [3]: Non-toxic | IC50 [4]: > 100 µM

SMILES: CCc1ccc2oc(-c3ccc(OCCOCCOCCOCCOc4ccc(-c5cc(=O)c6cc(CC)ccc6o5)cc4)cc3)cc(=O)c2c1
IC50 [1]: 69.5 µM | Activity [2]: Non-toxic | Activity [3]: Non-toxic | IC50 [4]: 77.7 µM

SMILES: O=c1cc(-c2ccc(OCCOCCOCCOCCOCCOc3ccc(-c4cc(=O)c5ccc(F)cc5o4)cc3)cc2)oc2cc(F)ccc12
IC50 [1]: 8.9 µM | Activity [2]: Non-toxic | Activity [3]: Non-toxic | IC50 [4]: 17.5 µM

SMILES: Cc1c(-c2ccc(OCCOCCOCCOCCOCCOc3ccc(-c4oc5ccccc5c(=O)c4C)cc3)cc2)oc2ccccc2c1=O
Activity [2]: Non-toxic | Activity [3]: Non-toxic

Activity [5]: 1.5
SMILES: O=c1cc(-c2ccc(OCCOCCOCCOCCOCCOCCOCCOc3ccc(-c4cc(=O)c5c(O)cc(O)cc5o4)cc3)cc2)oc2cc(O)cc(O)c12

SMILES: O=c1cc(-c2ccc(OCCOCCOCCOCCOCCOCCOCCOc3ccc(-c4cc(=O)c5ccccc5o4)cc3)cc2)oc2ccccc12
Activity [2]: Non-toxic | Activity [3]: Non-toxic

SMILES: CN(C)C(=O)CCSC(SCCC(=O)O)c1cccc(/C=C/c2ccc3ccc(Cl)cc3n2)c1 (centres undefined)
Activity (Homo sapiens): inactive

SMILES: Cc1ccc2oc(-c3ccc(OCCOCCOCCOCCOCCOc4ccc(-c5cc(=O)c6cc(C)ccc6o5)cc4)cc3)cc(=O)c2c1
IC50 [1]: > 100 µM | Activity [2]: Non-toxic | Activity (Homo sapiens): Active | Activity [3]: Non-toxic | IC50 [4]: > 100 µM

Activity [6]: Not Active | Activity [7]: Not Active
SMILES: CCCN(CCC)S(=O)(=O)c1ccc(C(=O)O)cc1 [PROBENECID]
Activity (Homo sapiens): inactive

SMILES: Cc1onc2c1c(=O)n([C@H]1CCC[C@@H](CNC(=O)c3ccccc3)C1)c1cccc(Cl)c21
Activity (Mus musculus): 63%

SMILES: COc1ccc(CCN(C)CCCC(C#N)(c2ccc(OC)c(OC)c2)C(C)C)cc1OC (centres undefined)
Activity (Homo sapiens): inactive

IC50 [8]: 22 µM
SMILES: O=c1c(O)c(-c2cc(O)c(O)c(O)c2)oc2cc(O)cc(O)c12 [MYRICETIN]

Activity [5]: 7.8
SMILES: O=c1cc(-c2ccc(OCCOCCOCCOCCOCCOCCOc3ccc(-c4cc(=O)c5ccccc5o4)cc3)cc2)oc2ccccc12
IC50 [1]: 2.8 µM | Activity [2]: Non-toxic | Activity [3]: Non-toxic | IC50 [4]: 3.7 µM

SMILES: Cc1ccc2oc(-c3ccc(OCCOCCOCCOCCOc4ccc(-c5cc(=O)c6cc(C)ccc6o5)cc4)cc3)cc(=O)c2c1
IC50 [1]: > 77 µM | Activity [2]: Non-toxic | Activity [3]: Non-toxic | IC50 [4]: > 100 µM

SMILES: Cc1ccc2c(=O)cc(-c3ccc(OCCOCCOCCOCCOCCOCCOc4ccc(-c5cc(=O)c6ccc(C)cc6o5)cc4)cc3)oc2c1
IC50 [1]: 10.2 µM | Activity [2]: Non-toxic | Activity [3]: Non-toxic | IC50 [4]: 6.1 µM

SMILES: CCc1ccc2oc(-c3ccc(OCCOCCOCCOCCOCCOCCOc4ccc(-c5cc(=O)c6cc(CC)ccc6o5)cc4)cc3)cc(=O)c2c1
IC50 [1]: 76.2 µM | Activity [2]: Non-toxic | Activity [3]: Non-toxic | IC50 [4]: > 96 µM

SMILES: O=c1cc(-c2ccc(OCCOCCOCCOCCOCCOCCOCCOCCOc3ccc(-c4cc(=O)c5ccccc5o4)cc3)cc2)oc2ccccc12
Activity [2]: Non-toxic | Activity [3]: Non-toxic

SMILES: O=c1cc(-c2ccc(OCCOCCOCCOCCOc3ccc(-c4cc(=O)c5ccccc5o4)cc3)cc2)oc2ccccc12
IC50 [1]: > 93 µM | IC50 [4]: > 100 µM

SMILES: COc1cccc2c1C(=O)c1c(O)c3c(c(O)c1C2=O)C[C@@](O)(C(=O)CO)C[C@@H]3O[C@H]1C[C@H](N)[C@H](O)[C@H](C)O1 [DOXORUBICIN]
IC50 [9]: 0.063 µM | IC50 [10]: 0.577 µM | Ratio IC50 [11]: 9.2

SMILES: CCc1ccc2oc(-c3ccc(OCCOCCOCCOCCOCCOc4ccc(-c5cc(=O)c6cc(CC)ccc6o5)cc4)cc3)cc(=O)c2c1
IC50 [1]: 46.1 µM | Activity [2]: Non-toxic | Activity [3]: Non-toxic | IC50 [4]: 62.6 µM

SMILES: O=c1cc(-c2ccc(OCCOCCOCCOc3ccc(-c4cc(=O)c5c(O)cc(O)cc5o4)cc3)cc2)oc2cc(O)cc(O)c12
IC50 [1]: > 100 µM | IC50 [4]: > 100 µM

SMILES: Cc1ccc2oc(-c3ccc(OCCOCCOCCOCCOCCOCCOc4ccc(-c5cc(=O)c6cc(C)ccc6o5)cc4)cc3)cc(=O)c2c1
IC50 [1]: > 100 µM | Activity [2]: Non-toxic | Activity [3]: Non-toxic | IC50 [4]: > 100 µM

SMILES: O=c1cc(-c2ccc(OCCOCCOCCOCCOCCOCCOc3ccc(-c4cc(=O)c5ccc(F)cc5o4)cc3)cc2)oc2cc(F)ccc12
IC50 [1]: 5.2 µM | Activity [2]: Non-toxic | Activity [3]: Non-toxic | IC50 [4]: 4.4 µM

SMILES: O=c1cc(-c2ccc(OCCOCCOCCOCCOCCOCCOCCOCCOCCOCCOCCOCCOCCOc3ccc(-c4cc(=O)c5ccccc5o4)cc3)cc2)oc2ccccc12
Activity [2]: Non-toxic | Activity [3]: Non-toxic

SMILES: O=c1cc(-c2ccc(OCCOCCOCCOCCOc3ccc(-c4cc(=O)c5c(O)cc(O)cc5o4)cc3)cc2)oc2cc(O)cc(O)c12
IC50 [1]: > 100 µM | IC50 [4]: > 100 µM
